Assay results taken from ChEMBL document CHEMBL3992520, “Development of the First Two-Pore Domain Potassium Channel TWIK-Related K+ Channel 1-Selective Agonist Possessing in Vivo Antinociceptive Activity” (J Med Chem, 2017).

How the values were obtained:
[1] = molecular target: T1, Potassium channel subfamily K member 2 (Homo sapiens) (UniProt O95069); test: Agonist activity at human TREK1 expressed in HEK293 cells assessed as increase in K+ current at 100 uM measured at +60 mV by whole-cell patch clamp method relative to control; assay type: cell-based
T1 sequence (whole entry): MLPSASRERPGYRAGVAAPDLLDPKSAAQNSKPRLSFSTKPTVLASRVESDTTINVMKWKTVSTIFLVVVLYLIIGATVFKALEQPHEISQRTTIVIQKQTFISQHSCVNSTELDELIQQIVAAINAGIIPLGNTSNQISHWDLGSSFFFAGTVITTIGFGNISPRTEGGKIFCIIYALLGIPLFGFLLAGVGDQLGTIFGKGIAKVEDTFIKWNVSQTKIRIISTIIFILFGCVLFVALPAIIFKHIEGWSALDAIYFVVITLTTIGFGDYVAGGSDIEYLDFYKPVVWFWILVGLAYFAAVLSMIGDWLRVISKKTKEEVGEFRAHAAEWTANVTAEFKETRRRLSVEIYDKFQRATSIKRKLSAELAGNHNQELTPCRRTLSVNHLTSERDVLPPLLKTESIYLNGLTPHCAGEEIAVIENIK
Method in brief: (§1)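 Human TREK-1 (kcnk2) in pIRES2-eGFP was stably expressed in HEK-293 cells under G418 selection, and cells were used 4–48 h after plating. Bath (mM): 140 NaCl, 10 TEA-Cl, 5 KCl, 3 MgCl2, 1 CaCl2, 10 HEPES, pH 7.4. Pipette (mM): 155 KCl, 3 MgCl2, 5 EGTA, 10 HEPES, pH 7.2. Holding was −80 mV, with a step to −100 mV then a 400 ms ramp to +60 mV every 5 s. Read-out was the ratio Imax/I0 taken from I/V curves. Stocks were 20 mM in DMSO.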

Liver = test: Drug metabolism in rat liver microsomes assessed as (E)-2-cyano-3-(furan-3-yl)acrylic acid formation at 40 mM in presence of NADPH-cofactor measured after 24 hrs by HPLC analysis; assay type: ADME, microsome; conditions: 40000 µM
Method in brief: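 Incubation mix: rat liver microsomes (20 mg/mL stock), phosphate buffer pH 7.4 and NADPH (40 mM stock). Drug was added from a 40 mM DMSO stock. Samples were vortexed and incubated at 37 °C with stirring.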

[2] = Half life in rat liver microsomes at 40 mM in presence of NADPH-cofactor by HPLC analysis; assay type: ADME, microsome
Mus musculus [3] = test: Antinociceptive activity in CD1 mouse assessed as increase in thermal-stimulus induced paw withdrawal latency at 60 mg/kg, sc measured after 30 mins by hot plate method relative to control; assay type: functional
Method in brief: (§2)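 Male CD1 mice (20-25 g), n=8 per group, given 60 mg/kg s.c. After 5 min acclimatization on a plate at room temperature, mice were placed on a 52 °C hotplate. Latency to forepaw or hindpaw licking or hindpaw flicking was recorded, with a 30 s cut-off. Latency was taken after two consecutive stable baselines, then 30 and 45 min post-dose. Effect = (postdrug − predrug latency)/predrug latency ×100.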

Mus musculus [4] = test: Antinociceptive activity in CD1 mouse assessed as increase in thermal-stimulus induced paw withdrawal latency at 60 mg/kg, sc measured after 45 mins by hot plate method relative to control; assay type: functional; method in brief: as §2
Mus musculus [5] = test: Antinociceptive activity in CD1 mouse assessed as inhibition of acetic acid-induced writhes at 10 mg/kg, sc pretreated for 15 mins followed by acetic acid challenge measured within 20 mins relative to control; assay type: functional
Method in brief: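 Male CD1 mice (20-25 g), n=8 per group, dosed at 10 mg/kg s.c. or with vehicle (5% Tween 80 in 0.9% saline). Dosing was 15 min before i.p. 0.6% acetic acid (10 mL/kg). Abdominal writhes were counted for 20 min. Effect = (mean control writhes − mean test writhes)/mean control writhes ×100.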

[6] = molecular target: T2, Potassium channel subfamily K member 2 (Bos taurus) (UniProt Q8HY88); test: Agonist activity at TREK1 in bovine AZF cells assessed as increase in K+ current at 40 uM by whole-cell patch clamp method relative to control; assay type: cell-based
T2 sequence (whole entry): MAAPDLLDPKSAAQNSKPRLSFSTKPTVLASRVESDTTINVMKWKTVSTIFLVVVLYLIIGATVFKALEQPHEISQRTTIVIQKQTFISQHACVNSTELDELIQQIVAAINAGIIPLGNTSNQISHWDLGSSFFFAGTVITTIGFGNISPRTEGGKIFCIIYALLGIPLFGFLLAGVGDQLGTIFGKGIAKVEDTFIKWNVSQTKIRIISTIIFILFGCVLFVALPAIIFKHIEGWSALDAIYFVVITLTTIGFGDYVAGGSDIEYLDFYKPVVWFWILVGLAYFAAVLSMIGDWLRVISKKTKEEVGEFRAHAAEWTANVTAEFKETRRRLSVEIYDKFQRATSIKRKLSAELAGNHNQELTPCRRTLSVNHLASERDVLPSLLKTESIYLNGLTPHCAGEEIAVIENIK

[7] = molecular target: T1, Potassium channel subfamily K member 2 (Homo sapiens); test: Agonist activity at human TREK1 expressed in HEK293 cells assessed as increase in K+ current at 20 uM measured at +60 mV by whole-cell patch clamp method relative to control; assay type: cell-based; method in brief: as §1
Mus musculus [8] = test: Antinociceptive activity in TREK1 deficient C57Bl/6J mouse assessed as increase in thermal-stimulus induced paw withdrawal latency at 60 mg/kg, sc measured after 30 mins by hot plate method relative to control; assay type: functional
Method in brief: (§3)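 TREK-1−/− and wild-type C57Bl/6J littermates came from heterozygous crosses, n=7. Dose was 60 mg/kg s.c. The 52 °C hotplate measured paw-lick latency, 30 s cut-off, with baseline from two stable pre-dose latencies.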

Mus musculus [9] = test: In vivo activation of TREK1 in C57Bl/6J mouse assessed as increase in thermal-stimulus induced paw withdrawal latency at 60 mg/kg, sc measured after 45 mins by hot plate method relative to control; assay type: functional; method in brief: as §3
[10] = molecular target: T3, Potassium channel subfamily K member 4 (Homo sapiens) (UniProt Q9NYG8); test: Agonist activity at TRAAK (unknown origin) expressed in HEK293 cells assessed as increase in K+ current at 20 uM measured at +60 mV by whole-cell patch clamp method relative to control; assay type: cell-based
T3 sequence (whole entry): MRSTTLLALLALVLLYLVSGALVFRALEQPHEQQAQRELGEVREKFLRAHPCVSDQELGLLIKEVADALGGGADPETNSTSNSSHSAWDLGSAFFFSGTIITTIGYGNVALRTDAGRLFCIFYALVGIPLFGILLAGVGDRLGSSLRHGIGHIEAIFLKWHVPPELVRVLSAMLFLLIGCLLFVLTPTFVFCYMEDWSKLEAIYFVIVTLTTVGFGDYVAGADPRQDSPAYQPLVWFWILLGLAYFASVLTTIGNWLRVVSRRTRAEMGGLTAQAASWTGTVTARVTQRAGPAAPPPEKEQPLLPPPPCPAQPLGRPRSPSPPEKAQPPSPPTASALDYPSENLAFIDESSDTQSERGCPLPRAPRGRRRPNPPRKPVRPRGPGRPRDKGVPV

[11] = molecular target: T4, Potassium channel subfamily K member 10 (Homo sapiens) (UniProt P57789); test: Agonist activity at TREK-2 (unknown origin) expressed in HEK293 cells assessed as increase in K+ current at 20 uM measured at +60 mV by whole-cell patch clamp method relative to control; assay type: cell-based
T4 sequence (whole entry): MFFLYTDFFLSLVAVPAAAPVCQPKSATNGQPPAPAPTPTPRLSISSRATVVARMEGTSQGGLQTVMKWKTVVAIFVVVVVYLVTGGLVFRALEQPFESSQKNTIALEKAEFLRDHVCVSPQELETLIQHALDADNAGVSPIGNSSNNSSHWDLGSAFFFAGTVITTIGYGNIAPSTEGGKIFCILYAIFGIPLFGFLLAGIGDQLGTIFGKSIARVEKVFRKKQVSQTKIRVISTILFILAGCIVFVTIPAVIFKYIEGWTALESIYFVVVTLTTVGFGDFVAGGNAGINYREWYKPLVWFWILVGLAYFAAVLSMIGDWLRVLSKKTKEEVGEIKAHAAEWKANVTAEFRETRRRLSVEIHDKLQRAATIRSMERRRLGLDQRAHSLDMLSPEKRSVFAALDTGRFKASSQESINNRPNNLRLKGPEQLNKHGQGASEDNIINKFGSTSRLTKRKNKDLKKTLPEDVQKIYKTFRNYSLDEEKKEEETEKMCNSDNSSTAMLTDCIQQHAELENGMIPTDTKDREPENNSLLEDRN

Mus musculus [12] = test: Antinociceptive activity in TREK1 deficient C57Bl/6J mouse assessed as increase in thermal-stimulus induced paw withdrawal latency at 60 mg/kg, sc measured after 45 mins by hot plate method relative to control; assay type: functional; method in brief: as §3
Mus musculus [13] = test: Antinociceptive activity in wild-type C57Bl/6J mouse assessed as increase in thermal-stimulus induced paw withdrawal latency at 60 mg/kg, sc measured after 45 mins by hot plate method relative to control; assay type: functional; method in brief: as §3
Mus musculus [14] = test: In vivo activation of TREK1 in C57Bl/6J mouse assessed as increase in thermal-stimulus induced paw withdrawal latency at 60 mg/kg, sc measured after 30 mins by hot plate method relative to control; assay type: functional; method in brief: as §3
Mus musculus [15] = test: Antinociceptive activity in wild-type C57Bl/6J mouse assessed as increase in thermal-stimulus induced paw withdrawal latency at 60 mg/kg, sc measured after 30 mins by hot plate method relative to control; assay type: functional; method in brief: as §3
[16] = molecular target: Potassium channel subfamily K member 9 (Homo sapiens) (UniProt Q9NPC2); test: Agonist activity at TASK3 (unknown origin) expressed in HEK293 cells assessed as increase in K+ current at 20 uM measured at +60 mV by whole-cell patch clamp method relative to control; assay type: cell-based
[17] = molecular target: T1, Potassium channel subfamily K member 2 (Homo sapiens); test: Agonist activity at human TREK1 expressed in HEK293 cells assessed as increase in K+ current at 10 uM measured at +60 mV by whole-cell patch clamp method relative to control; assay type: cell-based; method in brief: as §1

Potassium channel subfamily K member 9 (Homo sapiens), sequence (Q9NPC2 whole entry): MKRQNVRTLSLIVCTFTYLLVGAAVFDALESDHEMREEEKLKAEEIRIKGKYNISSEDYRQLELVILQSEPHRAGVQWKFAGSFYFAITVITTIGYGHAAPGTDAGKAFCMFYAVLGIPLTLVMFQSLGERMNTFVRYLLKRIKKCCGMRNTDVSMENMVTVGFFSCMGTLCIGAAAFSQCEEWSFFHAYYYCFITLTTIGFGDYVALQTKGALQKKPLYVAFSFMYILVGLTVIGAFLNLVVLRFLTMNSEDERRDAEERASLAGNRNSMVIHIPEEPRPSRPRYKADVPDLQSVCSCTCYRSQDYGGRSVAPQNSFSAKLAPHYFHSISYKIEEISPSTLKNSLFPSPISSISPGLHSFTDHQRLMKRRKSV

SMILES: CCOC(=O)/C(C#N)=C/c1ccoc1
- fold change (FC) [1]: 2.09
- Drug metabolism (Liver): Metabolite_Detected
- half-life [2]: < 4 min
- Activity (Mus musculus [3]): 28.4%
- Activity (Mus musculus [4]): 11.9%
- inhibition in vivo at 10 mg/kg (Mus musculus [5]): 55.9%

SMILES: O=C(O)/C=C/c1ccc(O)c(O)c1
- fold change (FC) [6]: 1

SMILES: N#C/C(=C\c1ccoc1)C(=O)Nc1ccccc1
- fold change (FC) [7]: 4.64
- Activity (Mus musculus [8]): 29.2%
- Activity (Mus musculus [9]): 0%
- fold change (FC) [10]: 1
- fold change (FC) [11]: 3
- Activity (Mus musculus [12]): 35.1%
- Activity (Mus musculus [13]): 22.1%
- Activity (Mus musculus [3]): 107.7%
- Activity (Mus musculus [4]): 148.6%
- Activity (Mus musculus [14]): 0%
- Activity (Mus musculus [15]): 24.8%
- inhibition in vivo at 10 mg/kg (Mus musculus [5]): 48%
- fold change (FC) [16]: 0.5

SMILES: N#C/C(=C\c1cc2ccccc2[nH]1)C(=O)OC1CCCCC1
- fold change (FC) [17]: 1.98
- half-life [2]: 25 to 45 min
- Activity (Mus musculus [3]): 65.7%
- Activity (Mus musculus [4]): 52.6%
- inhibition in vivo at 10 mg/kg (Mus musculus [5]): 83.6%
